ChEMBL document CHEMBL6134795, “Mannich reaction mediated derivatization of chromones and their biological evaluations as putative multipotent ligands for the treatment of Alzheimer's disease” (RSC Med Chem, 2024)
pIC50: −log10 of the molar value. Active and inactive are the calls of the source. No cut-off for these calls is given here.

Key:
[1] = biological target: T1, Cholinesterase (Homo sapiens, UniProt P06276); test: Inhibition of recombinant BuChE (unknown origin) using BTCI as substrate at 20 uM preincubated for 30 mins followed by substrate addition by TECAN multiplate reader analysis relative to control
T1 sequence (P06276 whole entry): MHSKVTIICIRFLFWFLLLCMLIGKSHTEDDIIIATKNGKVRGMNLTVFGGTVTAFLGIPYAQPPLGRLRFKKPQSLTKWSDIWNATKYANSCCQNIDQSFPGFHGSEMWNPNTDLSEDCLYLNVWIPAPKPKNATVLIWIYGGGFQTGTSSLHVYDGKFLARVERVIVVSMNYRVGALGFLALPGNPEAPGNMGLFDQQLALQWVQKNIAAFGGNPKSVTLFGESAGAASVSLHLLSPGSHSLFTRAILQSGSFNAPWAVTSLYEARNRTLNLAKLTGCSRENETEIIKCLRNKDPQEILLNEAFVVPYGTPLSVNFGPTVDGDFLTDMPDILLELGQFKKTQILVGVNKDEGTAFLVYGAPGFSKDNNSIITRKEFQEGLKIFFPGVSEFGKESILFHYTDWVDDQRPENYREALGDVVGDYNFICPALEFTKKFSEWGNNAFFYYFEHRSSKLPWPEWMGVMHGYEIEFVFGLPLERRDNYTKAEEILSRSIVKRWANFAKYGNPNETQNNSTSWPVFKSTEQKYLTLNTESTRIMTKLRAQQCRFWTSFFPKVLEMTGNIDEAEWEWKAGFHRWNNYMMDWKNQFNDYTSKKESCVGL
Procedure, shortened: (§1)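 Ellman method as for AChE, using butyrylcholinesterase with BTCI as substrate. Enzyme and compound preincubated 30 min at 37 °C in a CO2 incubator, then DTNB and BTCI added; absorbance read at 417 nm. Screening at 20 μM as % inhibition; IC50 for compounds exceeding 50% inhibition at 20 μM. Triplicate.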

[2] = biological target: T2, Amine oxidase [flavin-containing] B (Homo sapiens, UniProt P27338); test: Inhibition of recombinant MAO-B (unknown origin) at 20 uM preincubated for 30 mins followed substrate addition by Amplex Red reagent based fluorescence analysis relative to control
T2 sequence (P27338 whole entry): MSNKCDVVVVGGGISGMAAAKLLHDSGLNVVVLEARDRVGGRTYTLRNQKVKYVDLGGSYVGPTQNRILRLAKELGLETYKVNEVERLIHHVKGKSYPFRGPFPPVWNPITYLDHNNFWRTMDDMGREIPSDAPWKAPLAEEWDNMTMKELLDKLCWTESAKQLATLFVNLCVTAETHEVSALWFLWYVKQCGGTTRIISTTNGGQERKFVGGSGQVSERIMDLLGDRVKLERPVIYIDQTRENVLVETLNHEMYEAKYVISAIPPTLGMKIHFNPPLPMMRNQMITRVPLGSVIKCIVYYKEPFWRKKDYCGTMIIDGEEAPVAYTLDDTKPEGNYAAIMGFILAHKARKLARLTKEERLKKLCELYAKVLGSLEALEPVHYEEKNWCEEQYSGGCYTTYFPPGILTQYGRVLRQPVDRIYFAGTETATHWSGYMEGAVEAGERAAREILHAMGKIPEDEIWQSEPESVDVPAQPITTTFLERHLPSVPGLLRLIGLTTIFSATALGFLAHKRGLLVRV
Procedure, shortened: (§2)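 Recombinant MAO enzyme preincubated with compound 30 min at 37 °C; substrate, HRP and Amplex Red working solution then added; H2O2 formation read at 37 °C by fluorescence, ex 545/em 590 nm. Screening at 20 μM as % inhibition versus control; IC50 only for compounds above 50% inhibition at 20 μM; triplicate (n = 3).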

[3] = biological target: Acetylcholinesterase (Homo sapiens, UniProt P22303); test: Inhibition of AChE (unknown origin)
Acetylcholinesterase, sequence (P22303 whole entry): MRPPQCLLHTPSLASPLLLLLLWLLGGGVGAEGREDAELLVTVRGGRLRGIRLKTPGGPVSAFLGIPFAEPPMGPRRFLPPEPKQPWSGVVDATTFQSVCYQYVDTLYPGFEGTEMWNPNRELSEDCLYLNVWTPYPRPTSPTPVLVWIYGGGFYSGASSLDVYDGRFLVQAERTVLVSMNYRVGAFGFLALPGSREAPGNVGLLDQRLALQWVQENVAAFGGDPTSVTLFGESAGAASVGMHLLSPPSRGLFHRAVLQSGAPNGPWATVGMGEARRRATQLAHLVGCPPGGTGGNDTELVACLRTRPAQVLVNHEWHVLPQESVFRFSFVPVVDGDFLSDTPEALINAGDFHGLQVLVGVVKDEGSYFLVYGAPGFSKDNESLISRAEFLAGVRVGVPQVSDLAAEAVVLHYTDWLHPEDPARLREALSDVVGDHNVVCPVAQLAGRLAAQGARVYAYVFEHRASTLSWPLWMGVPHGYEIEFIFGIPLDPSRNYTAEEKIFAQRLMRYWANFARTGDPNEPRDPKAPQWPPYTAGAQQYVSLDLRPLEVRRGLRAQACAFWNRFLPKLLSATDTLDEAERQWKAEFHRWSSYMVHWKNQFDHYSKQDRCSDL
Procedure, shortened: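 Recombinant AChE (0.5 U ml-1) preincubated with compound for 30 min at 37 °C in a CO2 incubator. DTNB and acetylthiocholine substrate (AChSI) then added, and absorbance read at 417 nm. Screening at 20 μM as % inhibition; IC50 determined for compounds giving over 50% inhibition at 20 μM. Run in triplicate.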

[4] = biological target: T2, Amine oxidase [flavin-containing] B; test: Inhibition of MAO-B (unknown origin)
[5] = biological target: T1, Cholinesterase; test: Inhibition of BuChE (unknown origin); procedure, shortened: as §1
[6] = biological target: T3, Amine oxidase [flavin-containing] A (Homo sapiens, UniProt P21397); test: Inhibition of recombinant MAO-A (unknown origin) at 20 uM preincubated for 30 mins followed substrate addition by Amplex Red reagent based fluorescence analysis relative to control; procedure, shortened: as §2
T3 sequence (P21397 whole entry): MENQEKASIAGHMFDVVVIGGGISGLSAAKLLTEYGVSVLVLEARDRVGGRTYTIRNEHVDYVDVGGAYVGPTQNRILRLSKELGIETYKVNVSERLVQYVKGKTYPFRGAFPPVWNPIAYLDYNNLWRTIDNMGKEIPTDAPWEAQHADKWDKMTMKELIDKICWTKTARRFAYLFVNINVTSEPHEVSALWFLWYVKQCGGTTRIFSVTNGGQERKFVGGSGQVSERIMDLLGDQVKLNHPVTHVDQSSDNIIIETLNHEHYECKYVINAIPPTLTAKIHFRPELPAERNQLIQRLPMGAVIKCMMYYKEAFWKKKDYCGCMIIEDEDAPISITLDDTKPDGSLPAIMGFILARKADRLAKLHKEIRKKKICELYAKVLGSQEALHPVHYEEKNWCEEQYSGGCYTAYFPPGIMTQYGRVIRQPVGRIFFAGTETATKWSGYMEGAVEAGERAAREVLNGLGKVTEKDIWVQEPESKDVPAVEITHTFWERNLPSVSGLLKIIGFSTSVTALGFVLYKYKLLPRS

[7] = biological target: Amyloid-beta precursor protein (Homo sapiens) (UniProt P05067); test: Inhibition of self-induced amyloid beta (1 to 42 residues) (unknown origin) aggregation assessed as reduction in plaques formation measured after 72 hrs by FE-SEM analysis
Amyloid-beta precursor protein (Homo sapiens), sequence (P05067 whole entry, the tested form may be a part): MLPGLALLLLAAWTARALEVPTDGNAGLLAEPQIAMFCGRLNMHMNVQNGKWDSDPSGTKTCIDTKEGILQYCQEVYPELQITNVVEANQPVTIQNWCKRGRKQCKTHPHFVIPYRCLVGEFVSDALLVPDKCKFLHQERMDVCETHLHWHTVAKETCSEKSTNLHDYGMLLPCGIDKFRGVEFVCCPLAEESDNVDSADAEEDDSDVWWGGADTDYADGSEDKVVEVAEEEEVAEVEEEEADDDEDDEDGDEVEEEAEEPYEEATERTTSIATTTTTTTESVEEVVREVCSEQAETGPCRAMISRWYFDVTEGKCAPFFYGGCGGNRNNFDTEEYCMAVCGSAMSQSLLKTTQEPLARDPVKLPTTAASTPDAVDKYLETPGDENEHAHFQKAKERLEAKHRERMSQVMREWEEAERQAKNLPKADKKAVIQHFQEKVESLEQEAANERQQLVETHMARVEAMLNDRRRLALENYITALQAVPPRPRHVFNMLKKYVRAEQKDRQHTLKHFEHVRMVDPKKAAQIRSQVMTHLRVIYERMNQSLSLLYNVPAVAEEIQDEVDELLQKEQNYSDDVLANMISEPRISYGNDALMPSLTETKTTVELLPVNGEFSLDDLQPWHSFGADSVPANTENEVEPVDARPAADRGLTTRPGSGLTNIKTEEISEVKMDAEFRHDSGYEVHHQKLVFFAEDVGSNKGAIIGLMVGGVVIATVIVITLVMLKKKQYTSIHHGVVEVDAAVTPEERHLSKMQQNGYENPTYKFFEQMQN
Procedure, shortened: (§3)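 HFIP-pretreated Aβ1-42 incubated with or without inhibitor for 72 h; samples placed on carbon-coated copper grids, dried 1 h at 37 °C, imaged by FE-SEM. Glycine–NaOH buffer served as blank and Aβ alone as control.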

[8] = biological target: Amyloid-beta precursor protein (Homo sapiens) (UniProt P05067); test: Inhibition of self-induced amyloid beta (1 to 42 residues) (unknown origin) aggregation assessed as reduction in fibrils formation measured after 72 hrs by FE-SEM analysis; procedure, shortened: as §3
[9] = biological target: Amyloid-beta precursor protein (Homo sapiens) (UniProt P05067); test: Inhibition of self-induced amyloid beta (1 to 42 residues) (unknown origin) aggregation at 20 uM incubated at 48 hrs by fluorimetry-based thioflavin T assay
Procedure, shortened: (§4)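 Aβ1-42 pretreated with HFIP (1 mg mL−1) and dried, then incubated with compound (20 μM) at 37 °C for 24 h; an aliquot transferred and incubated further to 48 h. Glycine–NaOH buffer pH 8.0 with 5 μM ThT added; fluorescence read at 440–485 nm. % inhibition calculated against the Aβ-only control taken as 0%.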

[10] = biological target: Amyloid-beta precursor protein (Homo sapiens) (UniProt P05067); test: Inhibition of self-induced amyloid beta (1 to 42 residues) (unknown origin) aggregation at 20 uM incubated at 24 hrs by fluorimetry-based thioflavin T assay; procedure, shortened: as §4
[11] = biological target: T1, Cholinesterase; test: Inhibition of recombinant BuChE (unknown origin) using BTCI as substrate preincubated for 30 mins followed by substrate addition by TECAN multiplate reader analysis; procedure, shortened: as §1

| Structure (SMILES) | inhibition [1] [%] | inhibition at 20 µM [2] [%] | inhibition at 20 µM [6] [%] | further results |
| --- | --- | --- | --- | --- |
| C#CCCCOc1c(CN2CCOCC2)cc(-c2cc(=O)c3ccccc3o2)cc1OCC | 6.37 | 18.2 |  |  |
| O=C(NCCC1CCN(Cc2ccccc2)CC1)c1coc2cc(OCc3ccccc3)ccc2c1=O |  |  |  | pIC50 [3]: 6.43; pIC50 [4]: 6.57; pIC50 [5]: 5.28 |
| C#CCCCOc1c(CN2CCCCC2)cc(-c2cc(=O)c3ccccc3o2)cc1OC | 21.6 | 15.6 | 0.75 |  |
| Oc1ccc(/C=C/c2cc(O)cc(O)c2)cc1 |  |  |  | inhibition [7]: Active; inhibition [8]: Active |
| C#CCCCOc1c(CN2CCN(c3ccccc3)CC2)cc(-c2cc(=O)c3ccccc3o2)cc1OC | 1.69 | 13.1 | 2.6 |  |
| C#CCCCOc1c(CN(C)Cc2ccccc2)cc(-c2cc(=O)c3ccccc3o2)cc1OC | 17.6 | 17.5 |  |  |
| C#CCOc1c(CN2CCOCC2)cc(-c2cc(=O)c3ccccc3o2)cc1OC | 1.17 | 15.1 |  | inhibition [9]: 40.4%; inhibition [10]: 36.1% |
| C#CCOc1c(CN2CCOCC2)cc(-c2cc(=O)c3ccccc3o2)cc1OCC |  | 8.37 |  |  |
| C#CCCOc1c(CN2CCN(c3ccccc3)CC2)cc(-c2cc(=O)c3ccccc3o2)cc1OC | 1.63 | 35.4 | 9.14 |  |
| C#CCCCOc1c(CN2CCc3ccccc3C2)cc(-c2cc(=O)c3ccccc3o2)cc1OC | 51.5 | 19.8 | 11.3 | pIC50 [11]: 4.72 |
